CHOP inhibitor – inhibitors of CHOP promoter induction, primary screen, cell-based, unfolded protein response, luciferase reporter; CHO-K1 CHOP-promoter luciferase, tunicamycin-induced, 15-18 h; inhibition, % at 10 µM; hit rate 3.8% among 220,000; AID 2732, 2010;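 active = compounds that reduced the stress-induced luciferase reporter signal by more than about 70% of percent inhibition, limit read from the data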;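 note: 0% = tunicamycin plus vehicle and 100% = wells without tunicamycin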
Jurkat NFkB inh – inhibitors of induced NF-kB luciferase reporter, primary screen, TCR NF-kB activation inhibitor project, cell-based, luminescence, uHTS; inhibition, % at 4 µM; Jurkat, PMA/ionomycin-induced NF-kB luciferase reporter; hit rate 0.53% among 330,000; in the data active = inhibition above about 50%
XBP1 UPR activ – activators of adaptive XBP1 UPR arm, primary screen, cell-based, CHO-XBP1 luciferase reporter, luminescence, uHTS | hit rate 0.33% among 330,000 | IRE1-XBP1 UPR activation; percent of tunicamycin response, DMSO as zero | AID 463104, 2010 | activation, % at 20 µM;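 active = versus positive control, 20 µM dose yields 30% or more activation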;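 note: 100% = tunicamycin at 10 µg/mL and 0% = DMSO only wells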
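Assay system: IRE1-XBP1 luciferase reporter CHO line. Input: 1000 cells/well. Buffer or medium: F12 with 10% serum. Doses: 20 µM, 1% DMSO. Times: overnight seeding at 37 °C, 6 h compound treatment at 37 °C. Technique: Steady-Glo luciferase glow luminescence, 10 min after reagent addition.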
697 NFkB inh – inhibitors of PMA/ionomycin-induced NF-kB reporter, 697 cells, primary screen, B-cell NF-kB inhibitor project, cell-based, luminescence, uHTS; inhibition, % at 4 µM; 697 B-cell NF-kB luciferase reporter, 16 h; hit rate 0.33% among 330,000; AID 435022, 2010; in the data active = inhibition above about 35%
CHOP UPR activ – activators of apoptotic CHOP UPR arm, primary screen, cell-based, CHO-CHOP luciferase reporter, luminescence, uHTS | activation, % at 10 µM | UPR activation; percent of tunicamycin response over DMSO baseline | hit rate 0.34% among 330,000 | AID 449763, 2010;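 active = at 10 µM dose, activation of 40% or more, normalized to positive control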;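 note: 100% = tunicamycin at 10 µg/mL and 0% = DMSO alone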
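Dosing – one dose, 10 µM in 0.5% DMSO · System – CHO-CHOP cells, stable luciferase reporter of PERK-eIF2a-CHOP signalling · Input – 500 cells/well · Control set – tunicamycin 10 µg/mL final as positive, DMSO-only wells as negative · Timing – 6 h compound treatment, 37 °C · Measure – % activation vs tunicamycin · Technique – luminescence read with Steady-Glo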
XBP1 UPR conf – IRE1-XBP1 UPR arm activators, confirmation, cell-based, CHO-XBP1 luciferase reporter, luminescence, single concentration | hit rate 63% among 1,000 | activation, % at 20 µM | shares compounds with XBP1 UPR activ | AID 485299, 2010;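 active = reporter signal at least 30% of the positive control's activation in two or more of four replicate wells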;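 note: plate controls were DMSO negative control for no effect and tunicamycin 10 µg/mL positive control for full effect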
An asterisk follows results filed as active; · = no result shown. The full list was thinned out, with hits kept by preference.

SMILES	CHOP inhibitor	Jurkat NFkB inh	XBP1 UPR activ	697 NFkB inh	CHOP UPR activ	XBP1 UPR conf
COC(=O)c1sc(-c2ccccc2)cc1NC(=O)c1ccc(F)cc1	48	3	61*	-1	14	22
Cn1c(-c2cccc(F)c2)nc2c1c(=O)[nH]c(=O)n2Cc1ccccc1	·	19	2	7	-2	·
COc1cc(OC)cc(C(=O)Nc2ccc3nc4n(c(=O)c3c2)CCCCC4)c1	·	-95	32*	-39	6	36*
CCCCCCOc1ccc(/C=c2\s/c(=C(/C#N)C(=O)NCc3ccco3)n(-c3ccccc3)c2=O)cc1	11	9	45*	-8	6	26
Cc1ccc2nc(Nc3nc(C)cc(-c4ccccc4)n3)[nH]c(=O)c2c1	48	13	31*	20	7	62*
O=C(Oc1ccccc1/C=C\C(=O)c1cc2ccccc2o1)c1cccc(F)c1	-10	-88	39*	-61	26	60*
Cc1cccc2cc(CN(Cc3ccc(F)cc3)C(=O)C(F)(F)F)c3nnnn3c12	8	-8	-1	-17	1	·
Cc1cc2nc(CCN3CCOCC3)n(S(=O)(=O)c3ccc(C(C)(C)C)cc3)c2cc1C	36	1	32*	3	15	0
COc1ccc(-c2c(C(C)=O)c(C)nc3sc4c(c23)NC(c2ccccc2)NC4=O)cc1 (configuration not stated)	7	-5	60*	-12	2	12
N#Cc1ccccc1/C=N/Nc1nc(-c2ccccc2)c2cc(Cl)ccc2n1	89*	1	62*	-38	31	102*
Cc1cccc(Nc2nc(NCC3CCCO3)nc(N)c2[N+](=O)[O-])c1 (configuration not stated)	50	9	1	-34	1	·
O=C(Nc1nnc(-c2ccccc2Cl)o1)c1ccc(S(=O)(=O)N2CCCCCC2)cc1	61	4	3	-64	13	·
Cc1c(NC(=O)c2cccnc2C(=O)O)cccc1C(=O)O	16	-11	-1	11	0	·
CN(C)S(=O)(=O)c1cccc(COC(=O)CCNC(=O)c2ccc([N+](=O)[O-])cc2)c1	·	9	1	13	-2	·
COc1ccc(Nc2ncnc3ccccc23)c(OC)c1	11	0	-1	-2	1	·
COc1ccccc1C/C(N)=N/OC(=O)/C=C/c1ccccc1	48	3	1	-4	1	·
O=C(Nc1cccc(Cl)c1)N(Cc1nc2ccccc2c(=O)[nH]1)Cc1cccs1	48	1	1	11	1	·
CCOc1ccc(-n2c(SCC(=O)Nc3nccs3)nc3c(c2=O)SCC3)cc1	7	-2	75*	6	12	9
CC(C)=CCc1c2c(c3occ(-c4ccc(O)cc4)c(=O)c3c1O)C=CC(C)(C)O2	76*	-22	56*	-4	5	50*
CSc1nc(O)c(/C=C2\C=Nc3ccccc32)[nH]1	11	-40	5	-37	3	·
O=[N+]([O-])c1ccccc1/C=C/C=N/n1c(-c2ccccc2)n[nH]c1=S	10	0	1	-15	0	·
CC(C)(CNC(=O)c1cccs1)N1CCOCC1	·	-8	1	14	-2	·
CCOC(=O)c1c(C)[nH]c(C(=O)COc2ccc3ccc(=O)oc3c2)c1C	·	0	41*	6	0	3
COc1ccc2cc3c(N)nn(C(=O)C4CCC(C(C)(C)C)CC4)c3nc2c1 (configuration not stated)	67	18	111*	-28	-3	37*
O=C(CN1C(=O)NC2(CCCCCC2)C1=O)N1CCCCC1	·	4	1	12	2	·
SMILES	CHOP inhibitor	Jurkat NFkB inh	XBP1 UPR activ	697 NFkB inh	CHOP UPR activ	XBP1 UPR conf
COc1cccc2sc3ccc(C#Cc4ccc(N)cc4)cc3c(=O)c12	·	-72	8	-40	5	·
COc1ccc(Cl)cc1Nc1nc2ccc(C)cc2n2cnnc12	·	-12	54*	-4	21	11
Cc1cccc(CS(=O)(=O)Cc2ccc(C(=O)NC(C)c3ccccc3)o2)c1 (configuration not stated)	·	12	-1	2	1	·
COC(=O)c1c(NC(=S)NN2CCN(C)CC2)sc2c1CCC(C)C2 (configuration not stated)	64	12	34*	1	10	20
CCOc1ccccc1CNC(=O)C1CCN(c2nnc(C)c3c(C)n(-c4ccc(C)cc4)nc23)CC1	·	34	64*	2	35	85*
Cc1ccc(Oc2ncnc(N)c2[N+](=O)[O-])cc1	15	0	-1	1	1	·
COc1ccc2oc(C(=O)N(Cc3ccco3)Cc3cccs3)c(C)c2c1	·	-11	5	-9	4	·
Cc1ccc(Cn2cnc3sc4c(c3c2=O)CCC4)c(C)c1	77*	-21	31*	-12	2	6
CCOc1ccc(C(=O)Nc2cc(C)c3c(=O)oc4ccccc4c3n2)cc1	-4	-9	52*	-9	0	2
Cc1ccc(/C=C2\C(=O)ON=C2c2ccccc2)o1	12	-8	2	-14	2	·
CC(=O)Nc1ccc(N2CCCCC2)c(C(=O)Nc2cccc(C)c2)c1	31	13	2	-11	2	·
C=C(C)Cn1c(-c2ccncc2)n[nH]c1=S	22	-10	-2	0	2	·
COc1ccc(NC(=O)CSc2nc3ccc(Nc4nc(N5CCOCC5)nc(N5CCOCC5)n4)cc3s2)cc1	·	-8	58*	1	10	31*
CCOCCCNC(=O)COc1ccc(OC)cc1	-5	-6	3	6	-1	·
N=c1c2c(n(Cc3ccc(F)cc3)c3c1CCC3)CCC2	4	36	149*	11	-2	1
C=CCn1c(SCc2nc3ccccc3c(=O)[nH]2)nc2sc3c(c2c1=O)CCCC3	-12	1	132*	-3	0	-1
COc1ccc(C(=O)NC(=S)NCc2ccco2)cc1	-17	-1	-1	-30	1	·
COc1ccc2c(c1OC)C(=O)N(c1cccc(C)c1)C2	28	-104	-2	-143	3	·
O=c1c2ccccc2nc(COc2ccccc2)n1/N=C/c1ccc(O)c(O)c1	-8	-2	32*	-46	3	24
S=C(c1ccc(-c2ccccc2Cl)o1)N1CCCCC1	-18	-92	2	-178	9	·
